The values that follow come from ChEMBL document CHEMBL4425094, “Novel Benzo[a]quinolizidine Analogs Induce Cancer Cell Death through Paraptosis and Apoptosis” (J Med Chem, 2016).

The source made the active and inactive calls. The rule behind the calls is not given here.

For series [1], the system named is PC-3. Nature of the series: Growth inhibition of human PC3 cells at IC30 in presence of bortezomib by MTT assay. Type of series: functional, cell-based. Summed up: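 PC3 cells incubated with increasing concentrations of compound combined with a second agent (bortezomib or partner compound). Viability determined, combination index calculated: CI < 1 synergism, = 1 additive, > 1 antagonism.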

In series [2] the test system is PC-3. Nature of the series: Induction of ER stress in human PC3 cells assessed as formation of vacuoles after 8 to 24 hrs […]. Type of series: functional, cell-based. Background: Immunoblotting shows a protein as a band on a membrane.
In series [3] the test system is PC-3. In words: Induction of cytoplasmic vacuolation in human PC3 cells assessed as increase in size and number of vacuoles at 1 uM by phase-contrast microscopic analysis. Type of series: functional, cell-based. The conditions noted are these: TDE = time-dependent effect. Summed up: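 PC3 cells in RPMI 1640 with 10% FBS at 37 °C, 5% CO2, treated with 1 μM agent for 0−24 h; DMSO vehicle control. Vacuole appearance, size and number followed over time by phase-contrast microscopy at constant magnification.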

A short description of series [4]: Toxicity in athymic Balb/c mouse assessed as induction of mortality at 15 mg/kg, ip administered every 2 days for 18 days. Type of series: organism-based. The conditions noted are these: in vivo. Summed up:
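Male athymic BALB/c-nu mice, 6 weeks old, bearing subcutaneous PC3M-luc-C6 xenografts (5 × 10^6 cells, right anterior flank) were grouped (n = 5) once tumours reached about 0.1 cm3. They received a 15 mg/kg suspension intraperitoneally every 2 days for 18 days, alongside placebo and docetaxel (15 mg/kg) groups. Body weight and deaths were recorded.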

Series [5] has as its system PC-3M. In words: Induction of immature autophagy i in human PC3M-lluc-C6 cells xenografted in athymic Balb/c mouse assessed as increase in LC3 protein levels at 15 mg/kg, ip administered every 2 days for 18 days by Western blot and immunohistochemical staining method. Type of series: functional, organism-based. Summed up:
(§1)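 Male athymic BALB/c-nu mice (6 weeks) carried subcutaneous right-flank PC3M-luc-C6 xenografts (5 × 10^6 cells). At ~0.1 cm3 they were grouped (n = 5) and given 15 mg/kg i.p. suspension every 2 days; placebo and docetaxel 15 mg/kg were controls. Tumors were analyzed by Western blot and by immunohistochemistry (anti-LC3 1:800, anti-p62 1:500, overnight 4 °C, HRP/DAB, hematoxylin counterstain).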

The subject of series [6] is PC-3. Nature of the series: Induction of ER stress in human PC3 cells assessed as upregulation of GRP78 after 4 hrs by Western blot analysis. Type of series: functional, cell-based. The procedure, abridged: (§2)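 PC3 cells in RPMI 1640 with 10% FBS, treated with compound for timed intervals. DMSO vehicle control. Lysis in RIPA buffer, 40 μg protein per lane on SDS-PAGE, transfer to nitrocellulose. Primary antibodies overnight at 4 °C, HRP-secondary 45 min, ECL detection. GAPDH or β-actin used as loading control.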

Series [7] deals with PC-3. Nature of the series: Cytotoxicity against human PC3 cells assessed as reduction in cell viability at 1 uM after 24 hrs in presence of PI3K inhibitor 3-MA by MTT assay. Type of series: functional, cell-based. Summed up: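 PC3 cells pretreated with autophagy inhibitor 3-MA or E64d, then given 1 μM compound for 24 h. Viability measured by MTT (4 h, 570 nm). Morphology checked by phase-contrast microscopy.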
Background: Formazan colour is commonly taken as a measure of viable cells.

The test system of series [8] is PC-3. In words: Induction of ER stress in human PC3 cells assessed as upregulation of CHOP after 24 hrs by Western blot analysis. Type of series: functional, cell-based. The procedure, abridged: as §2
In series [9] the test system is PC-3. Nature of the series: Induction of cell cycle arrest in human PC3 cells assessed as accumulation in S phase at 0.5 uM after 24 hrs by […]propidium iodide based flow cytometric analysis (reference value: 21 to 31.6 %). Type of series: functional. A general note: Flow cytometry measures light scatter and fluorescence of single cells or particles in a stream.

Series [10] has as its system PC-3. Nature of the series: Growth inhibition of human PC3 cells at IC30 in presence of […] by MTT assay. Type of series: functional.
Series [11] has as its system PC-3. Nature of the series: Induction of morphological changes in human PC3 cells incubated for 22 hrs after ER stress inhibitor 4-PBA exposure for 2 hrs by phase-contrast microscopic analysis. Type of series: functional, cell-based. Summed up:
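PC3 cells pretreated 2 h with 100 μM 4-PBA (ER stress inhibitor), then exposed to agent for a further 22 h. Morphology by phase-contrast microscopy; viability by MTT in parallel.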

The subject of series [12] is PC-3. Nature of the series: Induction of apoptosis in human PC3 cells assessed as early apoptotic cells at 0.5 uM after 24 hrs by Annexin V-FITC/propidium iodide based flow cytometric analysis (reference value: 2.3 %). Type of series: functional. The procedure, abridged:
(§3)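 PC3 cells exposed to 0.5, 1 or 2 μM for 24 h, then stained with Annexin V-FITC and PI and analyzed by FACSCalibur flow cytometry. Populations assigned as necrotic (Annexin V−/PI+), late apoptotic (double positive), normal (Annexin V−/PI−) and early apoptotic (Annexin V+/PI−). DMSO vehicle control.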

The subject of series [13] is PC-3. Nature of the series: Induction of cell cycle arrest in human PC3 cells assessed as accumulation in G2 phase at 0.5 uM after 24 hrs by […]propidium iodide based flow cytometric analysis (reference value: 16.3 to 25 %). Type of series: functional.
Series [14] concerns PC-3M. In words: Induction of immature autophagy i in human PC3M-lluc-C6 cells xenografted in athymic Balb/c mouse assessed as increase in p62 protein levels at 15 mg/kg, ip administered every 2 days for 18 days by Western blot and immunohistochemical staining method. Type of series: functional, organism-based. Summed up:
as §1

Series [15] relates to PC-3. Nature of the series: Induction of cell cycle arrest in human PC3 cells assessed as accumulation in G0/G1 phase at 2 uM after 24 hrs by […]propidium iodide based flow cytometric analysis (reference value: 43.5 to 62.5 %). Type of series: functional.
The test system of series [16] is PC-3. In words: Induction of apoptosis in human in human PC3 cells assessed as reduction in cell viability in presence of pan-caspase inhibitor Z-VAD-fmk by MTT assay. Type of series: functional, cell-based. The procedure, abridged: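 PC3 cells pretreated with Z-VAD-fmk (10 μM) or Ac-DEVD-CHO (50 μM) before compound exposure. Viability read by MTT at 570 nm. Significance tested against control by Student's t test.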

In series [17] the test system is PC-3M. In words: Antiproliferation activity against human PC3M-lluc-C6 cells xenografted in athymic Balb/c mouse assessed as decrease in cell viability at 15 mg/kg, ip administered every 2 days for 18 days by H and E staining based microscopic analysis. Type of series: functional, organism-based. Summed up: (§4)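 Male BALB/c-nu mice, 6 weeks old, each given 5 × 10^6 PC3M-luc-C6 cells subcutaneously in the right anterior flank. At ~0.1 cm3 tumor, groups of n = 5 received 15 mg/kg i.p. every 2 days. Docetaxel 15 mg/kg was the positive control. Tumor tissue stained with H&E or anti-Ki67 (1:500) overnight at 4 °C, HRP/DAB, hematoxylin counterstain, examined by microscopy.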

In series [18] the test system is PC-3. Nature of the series: Cytotoxicity against human PC3 cells transfected with LC3-targeting siRNA assessed as reduction in cell viability at 1 uM after 24 hrs by Western blot analysis. Type of series: functional, cell-based. Summed up: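 PC3 cells plated at 20−30% confluence and transfected 24 h later with 50 nM LC3-targeting or scramble siRNA. After 48 h, cells were exposed to 1 μM compound for a further 24 h. Read-out by Western blot and phase-contrast imaging.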

For series [19], the system named is PC-3. In words: Induction of cell cycle arrest in human PC3 cells assessed as accumulation in G2 phase at 2 uM after 24 hrs by […]propidium iodide based flow cytometric analysis (reference value: 16.3 to 25 %). Type of series: functional.
The test system of series [20] is PC-3M. In words: Antiproliferation activity against human PC3M-lluc-C6 cells xenografted in athymic Balb/c mouse assessed as decrease in cell viability at 15 mg/kg, ip administered every 2 days for 18 days by Ki-67 staining based microscopic analysis. Type of series: functional, organism-based. The procedure, abridged:
as §4

Series [21] relates to PC-3. Nature of the series: Induction of apoptosis in human PC3 cells assessed as late apoptotic cells at 2 uM after 24 hrs by Annexin V-FITC/propidium iodide based flow cytometric analysis (reference value: 1.1 %). Type of series: functional. Summed up: as §3

For the compound `Cc1cc(C)cc(COc2cc3c(cc2OCc2cc(C)cc(C)c2)[C@@H]2C[C@H](O)C[C@@H](C)N2CC3)c1` (racemic), the “growth inhibition (GI)” value with PC-3 [1] is “Active”. Also, the outcome with PC-3 [2], in the series with PC-3M [5], in the series on PC-3 [6], with PC-3 [8], in the series with PC-3M [14] and in the series on PC-3M [17] was Active. The Activity entry in the series with PC-3 [3] was “Tde”; in series [4] it was “Non-Toxic”; in the series on PC-3 [9], 16.1 - 21.3%; with PC-3 [12], 2.5%; in the series with PC-3 [13] it was 13.7 - 14.9%; with PC-3 [15] it was 80.2 - 81.4%. Also, the values for the Activity with PC-3 [19] and in the series with PC-3 [21] were 10.8 - 12.3% and 36.4%, respectively. Also, the outcome in the series on PC-3 [7], with PC-3 [11], with PC-3 [16] and with PC-3 [18] was inactive. Moreover, the “growth inhibition (GI)” value in the series on PC-3 [10] was found to be 54%. Further, in the series on PC-3M [20], the inhibition entry is “Active”.
